We go through ten molecules from ChEMBL document CHEMBL1157710, “Identification of triazinoindol-benzimidazolones as nanomolar inhibitors of the Mycobacterium tuberculosis enzyme TDP-6-deoxy-d-xylo-4-hexopyranosid-4-ulose 3,5-epimerase (RmlC)” (Bioorg Med Chem, 2010).

The IC50 is the point on the concentration scale where inhibition reaches its midpoint. Lower therefore signals higher potency. Usually MIC stands for the lowest concentration found to suppress growth. Lower therefore signals greater potency. By Ki is commonly meant the equilibrium dissociation constant of an inhibitor or competing ligand from its target. Low readings indicate a stronger hold on the target, high ones a looser hold on the target. Broadly, the inhibition is the relative decrease from the control value, in per cent.

In brackets after ≈: the same amount, converted by molar mass. Activity calls are given as the source filed them. The calls are words filed in the database; no cut-off is given here.

Assay [1] concerns the target T1, dTDP-4-dehydrorhamnose 3,5-epimerase (Mycobacterium tuberculosis (strain CDC 1551 / Oshkosh), UniProt P9WH10).
T1 sequence (P9WH10 whole entry): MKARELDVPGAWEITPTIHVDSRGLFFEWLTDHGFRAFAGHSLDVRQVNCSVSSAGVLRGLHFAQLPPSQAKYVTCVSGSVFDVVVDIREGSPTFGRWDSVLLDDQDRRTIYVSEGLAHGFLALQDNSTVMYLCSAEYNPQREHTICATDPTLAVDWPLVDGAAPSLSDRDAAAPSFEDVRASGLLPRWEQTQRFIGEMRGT
Briefly: Inhibition of Mycobacterium tuberculosis RmlC expressed in Escherichia coli by spectrophotometry. Put shortly:
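96-well absorbance assay at 340 nm (NADPH to NADP) in 200 μl of 50 mM MOPS pH 7.4 with 10% glycerol, 0.01% Triton X-100 and 1 mM MgCl2. Final RmlC 70 nM, RmlD 5 nM, TDP-KDX 200 μM, NADPH 25 μM; compound added in 4 μl DMSO. Reactions were started with RmlC and followed 80 min; IC50 came from initial velocities.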

Assay [2] has as its system Mycobacterium tuberculosis. As to the kind of experiment: Antimycobacterial activity against Mycobacterium tuberculosis H37Rv by microbroth dilution method. In kind it is functional. Background: Dilution methods test growth across graded concentrations, often in twofold steps.
In assay [3] the target is T2, dTDP-4-dehydrorhamnose 3,5-epimerase /dTDP-4-dehydrorhamnose reductase (Mycobacterium tuberculosis (strain ATCC 25618 / H37Rv), UniProt P9WH09+P9WH11).
T2 sequence (P9WH09 whole entry): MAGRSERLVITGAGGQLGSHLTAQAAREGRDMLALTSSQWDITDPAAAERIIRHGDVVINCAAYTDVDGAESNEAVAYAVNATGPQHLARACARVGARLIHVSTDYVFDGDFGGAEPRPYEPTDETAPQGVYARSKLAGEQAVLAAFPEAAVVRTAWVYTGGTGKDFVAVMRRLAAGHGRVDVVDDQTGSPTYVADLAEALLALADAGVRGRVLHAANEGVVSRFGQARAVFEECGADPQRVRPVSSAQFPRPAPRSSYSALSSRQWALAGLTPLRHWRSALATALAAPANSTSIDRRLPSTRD
T2 sequence (P9WH11 whole entry): T1 sequence (P9WH10 whole entry)
As to the kind of experiment: Inhibition of Mycobacterium tuberculosis RmlC/RmlD expressed in Escherichia coli by spectrophotometry. Put shortly: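 Final RmlC 2.63 × 10−4 μg/μl, RmlD 6.53 × 10−4 μg/μl, NADPH 25 μM, TDP-KDX 200 μM. A 16-point 2-fold series (55 μM to 1.7 nM) was read as the 90-min drop in 340/460 nm fluorescence at 25 °C, in triplicate. IC50 came from a 4-parameter logistic fit.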

Assay [4] deals with T3, dTDP-4-dehydrorhamnose 3,5-epimerase (Mycobacterium tuberculosis (strain CDC 1551 / Oshkosh)) (UniProt P9WH10).
T3 sequence (whole entry): T1 sequence (P9WH10 whole entry)
As to the kind of experiment: Inhibition of Mycobacterium tuberculosis RmlC expressed in Escherichia coli at 0.25 uM by spectrophotometry.

For assay [5], the target named is T3, dTDP-4-dehydrorhamnose 3,5-epimerase (Mycobacterium tuberculosis (strain CDC 1551 / Oshkosh)). Briefly: Inhibition of Mycobacterium tuberculosis RmlC expressed in Escherichia coli at 0.5 uM by spectrophotometry.
Assay [6] shares this target. As to the kind of experiment: Inhibition of Mycobacterium tuberculosis RmlC expressed in Escherichia coli at 5 uM by spectrophotometry.
The target is the same in assay [7]. Briefly: Competitive inhibition of Mycobacterium tuberculosis RmlC expressed in Escherichia coli assessed as increase in Km of TDP-KDX. Put shortly:
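Competitive-mode test: TDP-KDX varied 0–100 μM with inhibitor at 0, 0.1, 0.15 and 0.2 μM. Km and Vmax were fitted by non-linear regression. Km(obs) was plotted against inhibitor concentration, and Ki was taken from the slope (Km/Ki, Km as y-intercept).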

For assay [8] the target is unchanged. Briefly: Reversible inhibition of Mycobacterium tuberculosis RmlC expressed in Escherichia coli by time-dependence study. Put shortly:
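RmlD, TDP-KDX and NADPH were added, and the NADPH fluorescence decrease was followed over 200 min. Slopes from the later phase were compared with a no-compound control.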

The nature of assay [9]: Cytotoxicity against HAEC after 24 hrs. Further details: species or system Homo sapiens. Put shortly:
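Human aortic endothelial cells were seeded at 1000 cells/well in EGM-2 and held 24 hr at 37 °C. They were then exposed 24 hr at 37 °C to a 16-point 2-fold series (final 100 μM to 3 nM) with a DMSO solvent control. Viability was read by CellTiter-Glo luminescence after 10 min, in triplicate.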

As to `CCCn1c2ccccc2c2nnc(SCCCn3c(=O)[nH]c4ccccc43)nc21`, in [1], inhibition was half-maximal at 1250 nM (IC50). Further, the MIC in assay [2] came to 9 µg/mL (≈ 21.5 µM).
The molecule `C=CCn1c2ccccc2c2nnc(S(=O)(=O)CCCn3c(=O)[nH]c4ccccc43)nc21` displayed an IC50 in [1] of 400 nM.
On the same count and under the same terms, for `C=CCn1c2ccccc2c2nnc(SCn3c(=O)[nH]c4ccccc43)nc21` the value was 10300 nM.
For the molecule `C=CCn1c2ccccc2c2nnc(SCCCn3c(=O)[nH]c4ccccc43)nc21`, in assay [1], the IC50 is 120 nM and affinity was put at a Ki of 62 nM. In addition, the MIC in assay [2] stood at 13 µg/mL (≈ 31.2 µM).
Regarding `CCn1c2ccccc2c2nnc(SCCCn3c(=O)[nH]c4ccccc43)nc21`, the results for the IC50 in [3], in [1] and in [9] were 398 nM, 200 nM and 75000 nM, respectively. Further, the inhibition came to 52% in assay [4], 72% in assay [5] and 83% in assay [6]. The molecule also came in with a Ki in assay [1] of 100 nM. Also, in assay [7], the outcome was Active. In addition, the inhibition result in assay [8] was “Active”. The molecule further returned an MIC in [2] of 19 µg/mL (≈ 47 µM).
On to `O=c1[nH]c2ccccc2n1CCCSc1nnc2c(n1)[nH]c1ccccc12`, for which the IC50 in [1] turned out to be 3300 nM.
The molecule `O=c1[nH]c2ccccc2n1CCCSc1nnc2c3ccccc3n(Cc3ccccc3)c2n1` displayed an IC50 in assay [1] of 2900 nM. The MIC in [2] was over 50 µg/mL.
For `Cn1c2ccccc2c2nnc(SCCCn3c(=O)[nH]c4ccccc43)nc21` the same measures were 500 nM and 9 µg/mL (≈ 23 µM).
For `C=CCn1c2ccc(C)cc2c2nnc(SCCCn3c(=O)[nH]c4ccccc43)nc21` the same measures were 20000 nM and 25 µg/mL (≈ 58.1 µM).
Molecule `CCn1c2ccccc2c2nnc(S(=O)(=O)CCCn3c(=O)[nH]c4ccccc43)nc21` had an IC50 in [1] of 800 nM.
